Measurements: ChEMBL document CHEMBL1124035, “1-Amino-substituted 4-methyl-5H-pyrido[4,3-b]indoles (gamma-carbolines) as tricyclic analogues of ellipticines: a new class of antineoplastic agents” (1988)

How the values were obtained:
[1] = tested on: Mus musculus; experiment: Survivors at day 60 when a dose of 1.25 mg/kg to B16 melanoma infected mice; 0/10
[2] = tested on: Mus musculus; experiment: […] in C38 adenocarcinoma cell line when a dose of 50 mg/kg administered intravenously to mice; assay type: functional, MC-38; settings: route intravenous
In short: (§1)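 C38 colon adenocarcinoma in hybrid BD F1 mice, 10 per test. A standard 3-mm³ tumour fragment was implanted sc. Drugs were given iv at the stated doses on D1 or on D2 + D9, following the Geran et al. NCI protocol.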

[3] = tested on: Mus musculus; experiment: Survivors at day 60 when a dose of 2.5 mg/kg to B16 melanoma infected mice; 0/10
[4] = tested on: Mus musculus; experiment: Median survival day in P388 leukemia model when a dose of 50 mg/kg administered intravenously to mice; assay type: functional; settings: route intravenous
In short: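 P388 leukaemia in CDF1 hybrid mice, 10 per group. At D0, 10^6 viable cells were inoculated ip, followed by a single iv dose on D1. Weight change, median survival day, T/C (treated/control median survival × 100) and survivors at D30 were recorded.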

[5] = tested on: Mus musculus; experiment: Survivors at day 60 when a dose of 5 mg/kg to B16 melanoma infected mice; 3/10
[6] = tested on: Mus musculus; experiment: Median survival day of B16 melanoma infected micee when a dose of 5 mg/kg administered intraperitoneally; assay type: functional; settings: route intraperitoneal
In short: (§2)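 B16 melanoma in hybrid BD F1 mice. At D0 each mouse was inoculated ip with 0.5 mL of homogenate made from 1 g of tumour in 10 mL of physiological serum. Compounds were given ip daily at the stated doses for 9 days (D1-9), with cis-platinum 0.5 mg/kg under the same schedule as positive control.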

[7] = tested on: Mus musculus; experiment: Weight change in g when a dose of 50 mg/kg intravenous administration to P388 leukemia mice model; assay type: functional
In short: (§3)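 Mice (10 per group) were inoculated ip at D0 with 10^6 P388 leukemia cells and given a single iv dose at D1. Read-outs were weight change (g), median survival day, T/C % versus controls and survivors at D30.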

[8] = tested on: Mus musculus; experiment: Weight change in g when a dose of 20 mg/kg intravenous administration to L1210 leukemia mice model; assay type: functional
In short: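 Mice received 10^5 L1210 leukemia cells ip at D0, then a single iv drug dose at D1. Read-outs were weight change (g), median survival day, T/C % and survivors at D30.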

[9] = tested on: Mus musculus; experiment: Median tumoral volume of C38 adenocarcinoma model when a dose of 100 mg/kg administered intravenously on D1 to mice; assay type: functional; settings: route intravenous
In short: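 Geran protocol in hybrid BDF1 mice, 10 per test, implanted sc with a standard 3-mm³ fragment of C38 colon adenocarcinoma. Drug was given iv at the stated doses on D1, or on D2 + D9, and tumor growth was followed.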

[10] = tested on: Mus musculus; experiment: In vivo toxicity test on P388 cells at a dose of 50 mg/kg administered intravenously to P388 leukemia mice model; assay type: functional; settings: route intravenous
In short: as §3

[11] = tested on: Mus musculus; experiment: Survivors at day D32 when a dose of 75 mg/kg administered intravenously to C38 adenocarcinoma mice models; 10/10; assay type: functional; settings: route intravenous
In short: (§4)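 Hybrid BDF1 mice, 10 per test, were implanted sc with a standard 3-mm³ fragment of C38 colon adenocarcinoma. Drug was given iv either on D1 alone or on D2 and D9. Animals were followed per NCI (Geran) protocol.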

[12] = tested on: Mus musculus; experiment: Survivors at day D38 when a dose of 100 mg/kg administered intravenously to C38 adenocarcinoma cell lines on D1 to mice; 10/10; assay type: functional, MC-38; settings: route intravenous
In short: as §4

[13] = tested on: Mus musculus; experiment: […] in C38 adenocarcinoma cell line when a dose of 75 mg/kg administered intravenously to mice; assay type: functional, MC-38; settings: route intravenous
In short: as §1

[14] = tested on: Mus musculus; experiment: Antitumor activity against L1210 leukemia mice model at a dose of 20 mg/kg administered intravenously; assay type: functional; settings: route intravenous
In short: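 P388 (10^6 cells) or L1210 (10^5 cells) leukemia was inoculated ip in mice at D0, followed by a single iv drug treatment on D1. Weight change was recorded. T/C % = median survival day of treated / controls × 100; survivors noted at D30; 10-15 mice per group.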

[15] = tested on: Mus musculus; experiment: Median survival day in B16 melanoma cell line when a dose of 5 mg/kg administered intraperitoneally to mice; assay type: functional; settings: route intraperitoneal
In short: as §2

[16] = tested on: Mus musculus; experiment: Weight change in g when a dose of 5 mg/kg administered intraperitoneally in B-16 melanoma infected mice; assay type: functional; settings: route intraperitoneal
In short: (§5)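 Hybrid BDF1 mice were inoculated ip at D0 with 0.5 mL of B16 melanoma homogenate (1 g tumor in 10 mL physiological serum). Drug was given ip daily on days 1-9, with cis-platinum 0.5 mg/kg as positive control on the same schedule.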

[17] = tested on: Mus musculus; experiment: Weight change in g when a dose of 20 mg/kg administered intraperitoneally in B-16 melanoma infected mice; assay type: functional; settings: route intraperitoneal
In short: as §5

[18] = tested on: Mus musculus; experiment: Antitumor activity against P388 cells at a dose of 20 mg/kg administered intraperitoneally P388 Leukemia model; assay type: functional; settings: route intraperitoneal
In short: (§6)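 Mice were inoculated ip with 10^6 P388 leukemia cells at D0, then given a single ip drug dose on D1. Weight change was recorded. T/C % = median survival day of treated / controls × 100; survivors counted at D30; 10 mice per dose group, 20 controls.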

[19] = tested on: Mus musculus; experiment: Survivors at day 60 when a dose of 20 mg/kg to B16 melanoma infected mice; 5/10; assay type: functional
[20] = tested on: Mus musculus; experiment: Survivors at day 30 when a dose of 40 mg/kg to P388 leukemia model; 0/10; assay type: functional
[21] = tested on: Mus musculus; experiment: Weight change in g when a dose of 2.5 mg/kg administered intraperitoneally in B-16 melanoma infected mice; assay type: functional; settings: route intraperitoneal
In short: as §5

[22] = tested on: Mus musculus; experiment: Antitumor activity against P388 cells at a dose of 80 mg/kg administered intraperitoneally P388 Leukemia model; assay type: functional; settings: route intraperitoneal
In short: as §6

[23] = tested on: Mus musculus; experiment: Median survival day of P388 leukemia infected mice, when a dose of 10 mg/kg administered intraperitoneally; assay type: functional; settings: route intraperitoneal
In short: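 P388 leukaemia in CDF1 hybrid mice, 10 per group. At D0, 10^6 viable cells were inoculated ip, followed by a single ip dose of drug in distilled water on D1. Weight change, median survival day, T/C (treated/control median survival × 100) and survivors at D30 were recorded. Controls were 20 mice.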

[24] = tested on: Mus musculus; experiment: Weight change in g when a dose of 100 mg/kg (iv) to P388 leukemia model; assay type: functional
In short: as §3

[25] = tested on: Mus musculus; experiment: Antitumor activity against P388 cells at a dose of 10 mg/kg administered intraperitoneally to mice; assay type: functional; settings: route intraperitoneal
[26] = tested on: Mus musculus; experiment: Weight change in g when a dose of 10 mg/kg administered intraperitoneally to P388 leukemia infected mice; assay type: functional; settings: route intraperitoneal
In short: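 P388 model with a single ip dose. Mice (10 per group) were inoculated ip at D0 with 10^6 P388 cells and given one ip drug dose at D1. Body-weight change (g), median survival day, T/C and survivors at D30 were recorded.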

[27] = tested on: Mus musculus; experiment: Survivors at day 30 when a dose of 5 mg/kg administered to P388 leukemia infected when tested in 10 mice; assay type: functional
[28] = tested on: Mus musculus; experiment: Survivors at day 30 when a dose of 50 mg/kg administered intravenously to P388 (iv) to L1210 leukemia mice model; assay type: functional
[29] = tested on: Mus musculus; experiment: Antitumor activity against P388 cells at a dose of 5 mg/kg administered intraperitoneally to mice; assay type: functional; settings: route intraperitoneal

Molecule `CCN(CC)CCCNc1ncc(C)c2c1c1cc(O)ccc1n2C` has a Survivors [1] of 0, a Median tumoral volume [2] of 1.38 cm*3 and a Survivors [3] of 0. It also gave a Median survival day [4] of 19, a Survivors [5] of 3 and a Median survival day [6] of 41.25. For the same molecule, the Weight change [7] was -0.7 g, the Weight change [8] was -0.4 g and the Median tumoral volume [9] was 3.24 cm*3. It also gave a T/C [10] of 174%, a Survivors [11] of 10 and a Survivors [12] of 10. The Median tumoral volume [13] was 0.97 cm*3 and the T/C [14] was 132%.
`CCN(CC)CCCNc1[nH]cc(C)c2nc3ccc(O)cc3c1-2` gave a Median survival day [15] of 48, a Weight change [16] of -0.1 g and a Weight change [17] of -0.8 g. The T/C [18] was 139%, the Survivors [19] was 5 and the Survivors [20] was 0. For the same molecule, the Weight change [21] was 3.6 g and the T/C [22] was 20%.
For `Cc1cnc(NCCCN(C)C)c2c3cc(O)ccc3n(C)c12`, the Median survival day [23] was 19, the Weight change [24] was -0.25 g and the T/C [25] was 167%. For the same molecule, the Weight change [26] was -1.4 g, the Survivors [27] was 0 and the Survivors [28] was 1. It also gave a T/C [29] of 173%.
